A short description of assay [1]: reducers of endogenous Her2 protein level, primary screen, SKBR3 breast tumor cells, AlphaScreen, ATP viability (AID 461;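 active = Her2 level under about 52% in both replicate screens, with viability over 70% of control, limit read from the data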;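 as to Her2 level: lower value means less Her2 protein in the cells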;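 as to viability: percent of carrier control wells set as 100% viability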). To be noted: 18-24 h, measured here: SKBR3 viability, ATP luminescence, at 10 µM. Background: Alpha assays give light when donor and acceptor beads are brought close together.
Assay [2] has as its target Receptor tyrosine-protein kinase erbB-2 (Homo sapiens) (UniProt P04626). The assay is described as above. To be noted: 18-24 h, at 10 µM, stronger effect = lower value.
Assay [3] can be described thus: SK-BR-3 cell growth inhibitors, pilot screen, 24 h, human (AID 572;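 active = viability at or below 10% of carrier control in both of two separate runs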;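 also: compound exposure lasted between 18 and 24 h rather than exactly 24 h; 100% = carrier-treated control wells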). The note with it: SK-BR-3 viability, CellTiter-Glo luminescence, at 10 µM, stronger effect = lower value.
A short description of assay [4]: HUVEC growth inhibition – cell-based, human, primary screen (AID 575;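 active = viability at or below 30% in both replicate assays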;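 also: 100% = median of untreated cell wells with 0.1% DMSO on each plate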). To be noted: HUVEC proliferation, CellTiter-Glo luminescence, 72 h; at 10 µM; stronger effect = lower value. In short, it runs like this:
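Test system: primary human umbilical vein endothelial cells. Quantity: 1250 cells/well. Compound: single 10 µM dose, 0.1% DMSO, from 5x medium stock. Timing: 72 h treatment at 37 °C. Detection: ATP-based CellTiter-Glo luminescent read. Benchmarks: vehicle and MePR control wells. Format: 384-well plates coated with collagen.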
(In general: ATP-based viability assays read luminescence as a measure of living cells.)

The nature of assay [5]: growth inhibitors of H69AR lung tumor, primary screen, human, duplicate replicates (AID 580;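 active = viability at or under a set limit in both replicates, limit being median viability minus 3 SD, cut at about 48% in these data, passing the limit was not always enough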;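 also: 100% = mean luminescence of untreated wells and 0% = no signal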). The note with it: H69AR lung tumor cells viability, ATP luminescence, 72 h; at 10 µM; stronger effect = lower value.
A short description of assay [6]: reversal of MRP1-mediated doxorubicin resistance, pilot screen, H69AR cells, doxorubicin co-treatment (AID 601). The note with it: CellTiter-Glo, 72 h, at 10 µM; for differential viability (reversal): stronger effect = higher value.
Assay [7] is described as follows: 384-well plate pilot, post-Golgi transport modulator project, inhibition of yeast transport mutant growth (AID 636; in the data active = inhibition above about 31%). The note with it: absorbance 615 nm, about 18 h, stronger effect = higher value.
Assay [8] can be described thus: growth suppression of yeast trafficking mutant, preliminary HTS, modulators of trafficking downstream of Golgi apparatus project, 1536-format plate, OD 615 nm (AID 637; in the data active = inhibition above about 30%). The note with it: yeast transport mutant growth, absorbance 615 nm, 18 h; stronger effect = higher value.
Setting [9] is: H69AR cells + 2 uM doxorubicin, measured here: viability with 2 uM doxorubicin, stronger effect = lower value.
[10] abbreviates: H69AR cells, compound alone cytotoxicity.

Molecules are shown by their SMILES. The source made the active and inactive calls.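 The calls were made as follows, unless noted: active = viability loss from added drug above about 55%, and viability with drug at most 40%, in both replicates (limit read from the data, passing the limit was not always enough); inconclusive = both conditions met in only one replicate; inactive = neither replicate meets both conditions.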

By viability is commonly meant a read-out of living cells in per cent, often relative to untreated cells. In general, inhibition refers to the relative decrease from the control value, in per cent.

Receptor tyrosine-protein kinase erbB-2 (Homo sapiens), sequence (P04626 whole entry, looked up): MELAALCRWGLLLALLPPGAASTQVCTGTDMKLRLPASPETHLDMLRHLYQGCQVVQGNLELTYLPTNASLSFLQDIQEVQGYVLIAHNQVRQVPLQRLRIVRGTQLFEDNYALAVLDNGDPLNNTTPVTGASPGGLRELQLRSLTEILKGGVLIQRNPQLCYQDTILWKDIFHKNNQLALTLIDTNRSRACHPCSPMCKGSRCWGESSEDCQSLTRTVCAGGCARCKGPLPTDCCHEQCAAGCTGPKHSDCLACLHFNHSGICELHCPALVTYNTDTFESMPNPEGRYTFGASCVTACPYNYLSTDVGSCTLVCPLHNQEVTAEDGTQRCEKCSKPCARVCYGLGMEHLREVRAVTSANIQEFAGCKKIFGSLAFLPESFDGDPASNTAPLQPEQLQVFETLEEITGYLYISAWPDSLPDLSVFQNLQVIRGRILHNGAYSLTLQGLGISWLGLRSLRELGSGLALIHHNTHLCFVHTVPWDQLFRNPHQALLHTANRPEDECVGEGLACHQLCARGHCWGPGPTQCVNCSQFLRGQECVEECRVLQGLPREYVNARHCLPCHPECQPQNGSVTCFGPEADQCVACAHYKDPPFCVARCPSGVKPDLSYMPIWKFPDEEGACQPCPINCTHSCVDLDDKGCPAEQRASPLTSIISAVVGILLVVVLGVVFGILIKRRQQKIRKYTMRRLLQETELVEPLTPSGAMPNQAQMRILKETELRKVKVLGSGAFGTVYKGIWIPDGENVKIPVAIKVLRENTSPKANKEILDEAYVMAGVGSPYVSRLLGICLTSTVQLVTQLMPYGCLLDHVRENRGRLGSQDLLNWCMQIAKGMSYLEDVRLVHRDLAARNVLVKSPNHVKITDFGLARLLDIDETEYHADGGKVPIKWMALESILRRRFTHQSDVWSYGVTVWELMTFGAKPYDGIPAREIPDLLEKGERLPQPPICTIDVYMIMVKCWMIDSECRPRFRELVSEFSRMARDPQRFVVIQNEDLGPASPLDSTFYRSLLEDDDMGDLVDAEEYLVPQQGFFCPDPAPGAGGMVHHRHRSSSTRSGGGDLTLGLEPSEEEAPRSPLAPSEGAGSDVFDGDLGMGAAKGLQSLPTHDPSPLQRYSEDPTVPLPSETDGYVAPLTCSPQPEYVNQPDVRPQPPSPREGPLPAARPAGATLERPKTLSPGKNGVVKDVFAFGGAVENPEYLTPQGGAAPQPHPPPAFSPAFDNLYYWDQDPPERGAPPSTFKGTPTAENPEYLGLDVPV

Turning to `C=CCn1c(C)cc(C(=O)CSc2nc3ccccc3o2)c1C`, the viability in assay [1] was 108%; in assay [3], 108% (inactive); in assay [4], 81.2% (inactive); in assay [5] it was 95.6% (inactive); in assay [6] (setting [9]) it was 85.6%; in assay [6] (setting [10]), 95.6%. Further, the Her2 level in assay [2] was 72.5% (inactive). Besides, the differential viability (reversal) in assay [6] (H69AR cells + 2 uM doxorubicin) was 10% (inactive). Moreover, the values for the inhibition in assay [7] and in assay [8] were -2.84% (inactive) and -3.33% (inactive), respectively.

As to `COc1ccc(-n2c(=O)[nH]cc(C(=O)Nc3ccc(NC(C)=O)cc3)c2=O)cc1`, the viability in assay [1] is 100%; in assay [3] it was 100% (inactive); in assay [4] it was 98.8% (inactive); in assay [5] it was 96.1% (inactive); in assay [6] (setting [9]), 95.7%; in assay [6] (setting [10]), 96.1%. For the same compound, the Her2 level in assay [2] is 106% (inactive). In addition, the differential viability (reversal) in assay [6] (H69AR cells + 2 uM doxorubicin) was 0.385% (inactive). Moreover, the inhibition in assay [7] was -3.78% (inactive); in assay [8], 0% (inactive).

For the compound `O=C(NCc1ccc(F)cc1)C1CCN(C(=O)NCc2ccccc2)CC1`, the viability in assay [1] was 115%; in assay [3] it was 115% (inactive); in assay [4], 89.8% (inactive); in assay [5], 101% (inactive); in assay [6] (setting [9]) it was 93.8%; in assay [6] (setting [10]), 101%. Besides, the Her2 level in assay [2] is 110% (inactive). For the same compound, in assay [6] (H69AR cells + 2 uM doxorubicin), the differential viability (reversal) is 6.81% (inactive). For the same compound, the values for the inhibition in assay [7] and in assay [8] were -3.38% (inactive) and -7.17% (inactive), respectively.

As to `O=c1c2ccccc2nc(SCc2cccc(F)c2)n1Cc1ccco1`, the viability in assay [1] is 104%; in assay [3], 104% (inactive); in assay [4], 87.6% (inactive); in assay [5] it was 84.2% (inactive); in assay [6] (setting [9]), 82.8%; in assay [6] (setting [10]), 84.2%. In assay [2], the Her2 level was 97.5% (inactive). Moreover, the differential viability (reversal) in assay [6] (H69AR cells + 2 uM doxorubicin) was 1.36% (inactive). The inhibition in assay [7] was -5.33% (inactive); in assay [8], -0.63% (inactive).

As for `O=C(Nc1ccccc1C(F)(F)F)c1cc(S(=O)(=O)N2CCOCC2)ccc1F`, the viability was 96.5% in assay [1]; 96.5% (inactive) in assay [3]; 102% (inactive) in assay [4]; 90.4% (inactive) in assay [5]; 81.5% in assay [6] (setting [9]); 90.4% in assay [6] (setting [10]). In addition, the Her2 level in assay [2] was 91.5% (inactive). Besides, the differential viability (reversal) in assay [6] (H69AR cells + 2 uM doxorubicin) was 8.93% (inactive). Further, the inhibition in assay [7] is -6.49% (inactive); in assay [8], 1.43% (inactive).

For `COC(=O)N1CC(c2ccccc2)CC1=O` (stereo not given), the viability in assay [1] was 96.5%; in assay [3], 96.5% (inactive); in assay [4], 101% (inactive); in assay [5], 100% (inactive); in assay [6] (setting [9]), 85%; in assay [6] (setting [10]) it was 100%. In addition, in assay [2], the Her2 level was 81.5% (inactive). Further, the differential viability (reversal) in assay [6] (H69AR cells + 2 uM doxorubicin) is 15.1% (inactive). In addition, the figures for the inhibition in assay [7] and in assay [8] were -9.04% (inactive) and -6.51% (inactive), respectively.

On to `c1coc(-c2nnc(NC3=NCCC3)o2)c1`, for which the viability is 100% in assay [1]; 100% (inactive) in assay [3]; 97.2% (inactive) in assay [4]; 98.7% (inactive) in assay [5]; 87.3% in assay [6] (setting [9]); 98.7% in assay [6] (setting [10]). The Her2 level in assay [2] was 94% (inactive). In addition, in assay [6] (H69AR cells + 2 uM doxorubicin), the differential viability (reversal) is 11.4% (inactive). Besides, the inhibition is -5.34% (inactive) in assay [7] and -10.2% (inactive) in assay [8].

As to `COC(=O)c1ccccc1NC(=O)CC(NCc1ccccc1)C(=O)O` (stereo not given), the viability in assay [1] is 102%; in assay [3], 102% (inactive); in assay [4], 103% (inactive); in assay [5], 104% (inactive); in assay [6] (setting [9]) it was 103%; in assay [6] (setting [10]), 104%. In assay [2], the Her2 level is 111% (inactive). In assay [6] (H69AR cells + 2 uM doxorubicin), the differential viability (reversal) is 0.78% (inactive). In addition, the inhibition in assay [7] was -2.11% (inactive); in assay [8], -12.3% (inactive).

Take `Cc1ccc(C(=O)OCC(=O)c2ccc(Cl)s2)s1`: the viability in assay [1] was 93.5%; in assay [3] it was 93.5% (inactive); in assay [4], 96% (inactive); in assay [5], 97.4% (inactive); in assay [6] (setting [9]), 90.8%; in assay [6] (setting [10]) it was 97.4%. Moreover, in assay [2], the Her2 level is 101% (inactive). In assay [6] (H69AR cells + 2 uM doxorubicin), the differential viability (reversal) was 6.55% (inactive). For the same compound, the figures for the inhibition in assay [7] and in assay [8] were -0.93% (inactive) and -10.3% (inactive), respectively.

As for `Nc1nc(CSCc2ccccc2)nc(N2CCOCC2)n1`, the viability in assay [1] is 99.5%; in assay [3] it was 99.5% (inactive); in assay [4], 109% (inactive); in assay [5], 95% (inactive); in assay [6] (setting [9]), 89.2%; in assay [6] (setting [10]), 95%. For the same compound, in assay [2], the Her2 level was 93.5% (inactive). For the same compound, the differential viability (reversal) in assay [6] (H69AR cells + 2 uM doxorubicin) was 5.8% (inactive). In addition, the inhibition was -5.27% (inactive) in assay [7] and -8.67% (inactive) in assay [8].

With `CCOC(=O)c1cccc(NC(=O)CSc2nc3ccccc3c(=O)n2CC)c1`, the viability in assay [1] was 87%; in assay [3], 87% (inactive); in assay [4], 65% (inactive); in assay [5] it was 71.1% (inactive); in assay [6] (setting [9]), 67%; in assay [6] (setting [10]) it was 71.1%. Moreover, the Her2 level in assay [2] was 79% (inactive). In addition, the differential viability (reversal) in assay [6] (H69AR cells + 2 uM doxorubicin) is 4.1% (inactive). Moreover, the inhibition in assay [7] was -3.95% (inactive); in assay [8], 0.48% (inactive).

Consider `CCOC(=O)N1CCN(C(=O)CSc2nnc(-c3cc(OC)cc(OC)c3)o2)CC1`, for which the viability is 86.5% in assay [1]; 86.5% (inactive) in assay [3]; 92.7% (inactive) in assay [4]; 85.7% (inactive) in assay [5]; 89.5% in assay [6] (setting [9]); 85.7% in assay [6] (setting [10]). The Her2 level in assay [2] is 75.5% (inactive). The differential viability (reversal) in assay [6] (H69AR cells + 2 uM doxorubicin) is -3.85% (inactive). Besides, the figures for the inhibition in assay [7] and in assay [8] were -5.66% (inactive) and -1% (inactive), respectively.

Turning to `C=CCn1c(-c2ccc(OC)cc2)nc2ccccc21`, the viability in assay [1] is 118%; in assay [3], 118% (inactive); in assay [4] it was 110% (inactive); in assay [5] it was 95.5% (inactive); in assay [6] (setting [9]), 90.8%; in assay [6] (setting [10]), 95.5%. Moreover, the Her2 level in assay [2] was 99.5% (inactive). In assay [6] (H69AR cells + 2 uM doxorubicin), the differential viability (reversal) is 4.69% (inactive). Moreover, the inhibition in assay [7] was -4.27% (inactive); in assay [8], 3.71% (inactive).

In the case of `O=C(O)CCCC(=O)NCCc1ccncc1`, the viability in assay [1] was 98%; in assay [3], 98% (inactive); in assay [4], 97% (inactive); in assay [5], 107% (inactive); in assay [6] (setting [9]), 98.5%; in assay [6] (setting [10]), 107%. Moreover, the Her2 level in assay [2] was 89% (inactive). Besides, the differential viability (reversal) in assay [6] (H69AR cells + 2 uM doxorubicin) was 7.97% (inactive). Also, the inhibition in assay [7] is -1.84% (inactive); in assay [8], -1.27% (inactive).

`O=C(CSc1nnc(C2CC2)n1Cc1ccccc1)c1ccc(S(=O)(=O)N2CCOCC2)cc1`: the viability in assay [1] was 120%; in assay [3], 120% (inactive); in assay [4], 95% (inactive); in assay [5], 86.9% (inactive); in assay [6] (setting [9]), 74.4%; in assay [6] (setting [10]), 86.9%. For the same compound, in assay [2], the Her2 level is 92% (inactive). For the same compound, the differential viability (reversal) in assay [6] (H69AR cells + 2 uM doxorubicin) was 12.5% (inactive). Further, the values for the inhibition in assay [7] and in assay [8] were -1.82% (inactive) and 6.72% (inactive), respectively.

For the origin of these results see PubChem BioAssay.
